Most compounds without a hit are left out; they make up all but 1.9% or so of the library.
Cneo AK release – Cryptococcus neoformans lysis via adenylate kinase release; C. neoformans lysis, adenylate kinase release luminescence, 4 h; normalised: neutral wells 0, clomiphene wells 100; lysis activity, % at 15 µM; 360,000 tested, 0.2% active; AID 651654;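 active = mean lysis activity across replicates of at least 80%, whatever share of replicates individually reach that level; inactive = mean lysis activity below 80%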
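Material – log-phase Cryptococcus neoformans yeast cells · Input – 5 × 10^6 yeast cells/mL · Medium – fresh YPD growth medium · Doses – single compound concentration per well · Timing – static 4 h at 37 °C with compound, 1 h detection · Detection – adenylate kinase release luminescence · Read-out – signal increase indicating cell lysis · Control set – Clomiphene as positive lysis control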
PglD DTNB – inhibitors of Campylobacter jejuni PglD acetyltransferase; purified PglD enzyme, DTNB colorimetric CoA detection; inhibition, % at 12.5 µM; 360,000 tested, 0.098% active; in the data active = inhibition above about 16%, passing the limit was not always enough
RAD52 anneal inh – RAD52 (human) annealing inhibition; P43351; inhibition, % at 18.7 µM; recombinant RAD52 DNA annealing, FRET fluorescence; AID 651710; 360,000 tested, 0.46% active;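 active = every replicate showing at least 50% inhibition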
Target sequence (P43351 whole entry, looked up): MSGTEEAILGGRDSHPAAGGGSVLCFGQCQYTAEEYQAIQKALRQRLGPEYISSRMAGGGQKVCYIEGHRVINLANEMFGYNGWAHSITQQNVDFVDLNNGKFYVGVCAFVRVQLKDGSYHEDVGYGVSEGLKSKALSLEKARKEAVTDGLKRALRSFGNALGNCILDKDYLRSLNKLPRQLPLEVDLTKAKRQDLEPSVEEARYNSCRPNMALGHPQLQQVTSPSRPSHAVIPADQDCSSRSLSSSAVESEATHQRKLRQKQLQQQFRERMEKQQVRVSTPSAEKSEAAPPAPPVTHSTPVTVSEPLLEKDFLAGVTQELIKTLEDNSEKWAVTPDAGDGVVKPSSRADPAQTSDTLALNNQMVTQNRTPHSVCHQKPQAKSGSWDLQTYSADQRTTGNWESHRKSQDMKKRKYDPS
RAD54 branch – blocks human RAD54 Holliday junction branch migration | Q92698 | FAM/BHQ fluorescence | inhibition, % at 10.4 µM | 360,000 tested, 0.14% active;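 active = mean normalized replicate activity at least 40 and at least half of replicates scoring 40 or more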;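 note: 0% = median of neutral control wells and 100% = median of positive control wells; inhibitors cause a drop in the FAM fluorescence signal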
Ecoli rRNA inh – inhibitors of bacterial rRNA selective over humanized ribosomes. E. coli WT GFP vs humanized-ribosome RFP mutants, fluorescence, 24 h; hits give low values; DMSO median 0, no signal -100. GFP signal change (wild-type ribosome), % (concentration not given with the values). 350,000 tested, 1.6% active;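 active = significant combined selectivity score with lowered wild-type GFP, culture density cut under 30%, mutant RFP and density less affected; inactive = any of these conditions unmet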
* = called active by the depositor; nt = not tested or not shown; ! = repeats disagree.

SMILES	Cneo AK release	PglD DTNB	RAD52 anneal inh	RAD54 branch	Ecoli rRNA inh
COc1cccc(-c2ccc(C3[C@@H]4CN(S(=O)(=O)c5cccc(OC)c5)C[C@H]3N4)cc2)c1 (some centres not stated)	nt	nt	70*!	nt	-6
Cc1nc(NC(=S)Nc2ccccc2)sc1C	nt	nt	-20	nt	-27*
CN1CCCCN2[C@H](CO)[C@H](c3ccc(/C=C/c4ccccc4)cc3)[C@H]2C1	-4	-6	77*	13	-5
Cc1cc(O)c(-c2cc(C(=O)Nc3ccc(S(=O)(=O)N4CCOCC4)cc3)[nH]n2)cc1C	0	-1	nt	2	nt
COc1ccccc1CNC(=O)COC(=O)c1cccc(S(=O)(=O)N2CCCCC2)c1	0	1	-11	-4	-22
O=C(NC1=NN(c2ccccc2)CC1)Nc1ccccc1F	1	9	-14	8	-32*
COc1ccc(NS(=O)(=O)c2ccc(N/N=C(\C)c3ccncc3)c([N+](=O)[O-])c2)cc1	nt	nt	-9	nt	-23*
CCCC(=O)Nc1ccc2c(c1)C(=O)N(C)[C@@H]1CC[C@@H](CC(=O)NCC3CCCCC3)O[C@@H]1CO2	0	-1	7	-4	-1
CCOC(=O)c1sc(NC(=O)C2CCCCC2)nc1C	nt	nt	4	nt	-30*
COc1ccc2nc(NC(=O)Nc3ccccc3OC)sc2c1	-1	-2	5	-8	0
Cn1c(=O)c2cc(NC(=S)NCc3ccccc3F)ccc2n1Cc1ccccc1	2	nt	-4	1	4
CN1/C(=C/c2cccc[n+]2C)Sc2ccccc21	-1	-1	42	62*	25
O=C(COc1ccccc1Cl)Nc1ccccc1C(=O)Nc1cccc(C(=O)O)c1	-6	-3	-8	16	-29*
COc1ccc(S(=O)(=O)Nc2ccc3c(c2)C(=O)N([C@@H](C)CO)C[C@@H](C)[C@H](CN(C)C(=O)Nc2ccccc2)O3)cc1	-3	2	1	3	4
CNC(=O)C[C@@H]1CC[C@@H]2[C@H](COC[C@@H](O)CN2C(=O)Nc2ccc3c(c2)OCO3)O1	113*	-3	-1	-3	-1
CCCC(=O)Nc1ccc(C(=O)NNC(=S)NC(=O)c2ccc(Br)o2)cc1	nt	nt	-32	nt	-27*
COC(=O)C(CC#Cc1ccc2c(c1)[C@]1(C(=O)N2)[C@H](c2ccccc2OCCO)N2[C@H](c3ccccc3)[C@H](c3ccccc3)OC(=O)[C@H]2[C@@H]1C(=O)NC[C@H](O)c1ccccc1)C(=O)OC	-25	0	-10	0	nt
O=S(=O)(Cc1cc(NCc2ccccc2)nc(-c2ccccn2)n1)c1ccccc1	nt	nt	-27	nt	-39*
Cc1noc(C)c1S(=O)(=O)Nc1ccc2c(c1)C(=O)N([C@H](C)CO)C[C@H](C)[C@@H](CN(C)Cc1ccc(-c3ccccc3)cc1)O2	-2	3	-17	3	3
COc1ccc(NC(=O)Nc2ccc3c(c2)C(=O)N([C@@H](C)CO)C[C@@H](C)[C@H](CN(C)Cc2ccccc2)OCCCC[C@H](C)O3)cc1	-2	0	52*	1	3
Cc1noc(C)c1NC(=O)Nc1ccc2c(c1)C(=O)N([C@@H](C)CO)C[C@@H](C)[C@@H](CN(C)C(=O)Nc1c(C)noc1C)OCCCC[C@@H](C)O2	1	2	-14	0	1
Cc1noc(C)c1NC(=O)N(C)C[C@H]1OCCCC[C@@H](C)Oc2ccc(NC(=O)Nc3cccc4ccccc34)cc2C(=O)N([C@@H](C)CO)C[C@H]1C	9	-5	nt	-1	-15*
COc1ccc(NC(=O)N2CCCCN3[C@H](CO)[C@H](c4ccc(C#Cc5ccccc5)cc4)[C@@H]3C2)cc1	45	0	31	7	nt
N#Cc1cc([N+](=O)[O-])ccc1N1CCN(c2ccccc2O)CC1	-3	7	-9	-1	-24*
COCCn1c(/C=C/c2ccccc2)nc2ccccc21	-13	-9	-15	8	-1
SMILES	Cneo AK release	PglD DTNB	RAD52 anneal inh	RAD54 branch	Ecoli rRNA inh
O=C(NCCOc1ccccc1)c1ccccc1Cl	0	8	-7	-10	13
COc1cc2ccc(=O)oc2c(O)c1OCC=C(C)C	-3	0	-13	-11	-21*
O=C(C[C@H]1CC[C@@H]2[C@H](COC[C@@H](O)CN2C(=O)Cc2ccccc2)O1)NC1CCC1	-3	-2	12	2	1
Fc1cccc(-c2ccc(C3[C@H]4CNC[C@@H]3N4Cc3ccccc3F)cc2)c1 (some centres not stated)	nt	nt	60*	nt	-59
CC1CCc2nc3ccccc3c(C(=O)OCC(=O)NC3CCS(=O)(=O)C3)c2C1 (configuration not stated)	nt	nt	-11	nt	-29*
CC=Cc1ccc2n(c1=O)C[C@@H]1[C@@H](CO)[C@H](C(=O)N3CCCCC3)N(Cc3ccccc3)[C@H]21 (mixture of isomers)	106*	2	-26	-3	-3
COc1cccc(-c2ccc3c(c2)[C@H]2[C@H](CCN2S(=O)(=O)c2ccccc2OC)[C@@H](CO)N3)c1	54	3	-4	6	-3
COc1cc(OC)c(OC)cc1/C=N/Nc1nc2ccccc2[nH]1	nt	nt	-1	nt	-39*
O=C(CN1c2ccccc2S(=O)(=O)c2ccccc21)NCc1ccc(F)cc1	-1	2	-17	-7	-33*
COc1cc2ccc(-c3ccc4ccccc4n3)cc2cc1OC	nt	nt	-12	nt	-6
Cc1noc(C)c1NC(=O)Nc1ccc2c(c1)C(=O)N([C@@H](C)CO)C[C@@H](C)[C@H](CN(C)Cc1ccc(C(=O)O)cc1)OCCCC[C@H](C)O2	55	-2	nt	-7	4
CN(C)C(=O)[C@@H]1[C@@H](CO)[C@@H]2Cn3c(ccc(C4=CCCCC4)c3=O)[C@H]1N2C	-1	0	72*	10	4
O=S(=O)(NCc1c(Cl)cccc1Oc1ccccc1)c1ccc(F)cc1	nt	nt	-7	nt	-39*
CCCN1[C@@H]2c3ccc(-c4cccnc4)c(=O)n3C[C@@H]2[C@@H](CO)[C@@H]1C(=O)NC1CCCC1	nt	nt	-10	nt	-5
COc1ccc(N2CCN(C(=O)c3ccccc3)CC2)c([N+](=O)[O-])c1	2	8	0	10	-23*
CCOC(=O)c1cc(C)n(-c2ccc(Cl)cc2)c1C	nt	nt	-11	nt	-23*
S=C1NCN(Cc2cccnc2)CN1Cc1ccccc1	nt	nt	-11	nt	-5
N#C/C(=C/c1ccc(OCc2ccc(C(=O)O)cc2)c(Br)c1)c1cccc(F)c1	nt	nt	-1	nt	-27*
COc1cccc2c(=O)c(C(=O)NCc3cccs3)c[nH]c12	0	0	nt	-5	nt

High-throughput results as filed in PubChem.
